In ChEMBL document CHEMBL3351942, “Rexinoids isolated from Sophora tonkinensis with a gene expression profile distinct from the synthetic rexinoid bexarotene” (J Nat Prod, 2014) one finds Activity data, which are given here for one compound.

A short description of test [1]: Activation of LXR in mouse C2C12 cells assessed as induction of LPL mRNA expression at 10 uM after 24 hrs in presence of T0901317 by quantitative RT-PCR analysis. It is filed as cell-based. A digest of the protocol: (§1)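 C2C12 myoblasts grown in DMEM/10% FBS, differentiated at confluence in 2% horse serum, medium changed every other day for 5 days; myotubes treated 24 h with or without T0901317 (1 μM). Total RNA, DNase-treated, oligo(dT) RT from 0.5 μg, SYBR green qPCR; normalized to β-actin (delta-delta Ct), fold over vehicle; mean ± SD of four determinants, one of two experiments.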

Test [2] is described as follows: Activation of LXR in mouse C2C12 cells assessed as induction of ApoE mRNA expression at 10 uM after 24 hrs by quantitative RT-PCR analysis. It is filed as cell-based. A digest of the protocol: as §1
For test [3], the target named is T1, Peroxisome proliferator-activated receptor gamma (Homo sapiens) (UniProt P37231).
T1 sequence (whole entry): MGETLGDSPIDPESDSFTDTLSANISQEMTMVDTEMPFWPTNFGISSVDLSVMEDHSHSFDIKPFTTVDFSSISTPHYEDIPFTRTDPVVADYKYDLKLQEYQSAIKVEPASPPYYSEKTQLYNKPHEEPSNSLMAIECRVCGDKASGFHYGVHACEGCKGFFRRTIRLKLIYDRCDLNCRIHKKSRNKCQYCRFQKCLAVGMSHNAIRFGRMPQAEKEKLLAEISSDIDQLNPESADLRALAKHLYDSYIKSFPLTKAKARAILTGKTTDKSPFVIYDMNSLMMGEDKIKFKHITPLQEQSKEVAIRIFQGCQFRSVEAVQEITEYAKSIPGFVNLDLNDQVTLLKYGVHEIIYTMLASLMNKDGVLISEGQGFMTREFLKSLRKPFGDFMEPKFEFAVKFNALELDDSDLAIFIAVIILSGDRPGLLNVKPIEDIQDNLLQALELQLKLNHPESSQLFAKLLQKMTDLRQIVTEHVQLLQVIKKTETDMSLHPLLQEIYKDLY
The test can be described thus: Activation of PPARgamma (unknown origin) by receptor-CBP cofactor complex formation assay. A digest of the protocol: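 Cell-free cofactor recruitment ELISA: ligand-dependent binding of PPAR isotypes to CBP, detected by HRP-conjugated anti-PPAR antibody at OD450. Full agonists GW7647 (α), GW1929 (γ), GW501516 (δ) define 100%, vehicle 0%; efficacy as maximum B/Bmax% and potency as EC50.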

In test [4] the target is T2, Retinoic acid receptor RXR-beta (Homo sapiens) (UniProt P28702).
T2 sequence (whole entry): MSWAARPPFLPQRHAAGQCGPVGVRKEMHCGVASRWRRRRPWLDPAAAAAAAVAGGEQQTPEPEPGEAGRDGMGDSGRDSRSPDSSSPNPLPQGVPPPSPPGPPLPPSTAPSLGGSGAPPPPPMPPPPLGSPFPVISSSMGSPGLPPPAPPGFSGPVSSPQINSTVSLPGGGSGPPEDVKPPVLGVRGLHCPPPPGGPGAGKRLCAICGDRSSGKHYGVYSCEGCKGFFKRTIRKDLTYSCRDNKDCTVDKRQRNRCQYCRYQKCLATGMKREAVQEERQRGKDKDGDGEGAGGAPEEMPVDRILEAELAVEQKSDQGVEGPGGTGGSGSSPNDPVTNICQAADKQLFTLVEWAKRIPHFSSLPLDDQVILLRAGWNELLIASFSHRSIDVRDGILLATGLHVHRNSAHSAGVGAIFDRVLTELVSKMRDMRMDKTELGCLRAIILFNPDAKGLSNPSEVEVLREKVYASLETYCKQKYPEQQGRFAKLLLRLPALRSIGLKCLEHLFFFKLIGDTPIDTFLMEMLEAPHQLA
The test can be described thus: Binding affinity to RXRbeta (unknown origin) by receptor-SRC1 cofactor complex formation assay. A digest of the protocol:
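Ligand-dependent binding of RXR isotype to coactivator SRC-1 in an NR cofactor kit, detected with HRP-conjugated anti-RXR antibody at OD450. The full agonist CD3254 defined 100% and vehicle 0%. Efficacy was taken as maximum B/Bmax% and potency as EC50.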

For the next test, the system named is RAW264.7. Description: Activation of RXR/LXR heterodimer in mouse RAW264.7 cells assessed as potentiation of T0901317-induced increase in ABCA1 mRNA level at 10 uM by quantitative RT-PCR analysis. It is filed as cell-based. A digest of the protocol: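 RAW264.7 macrophages in DMEM/10% FBS, exposed 24 h with or without LXR agonist T0901317; ABCA1 mRNA by SYBR green qRT-PCR, β-actin-normalized, fold vs vehicle; means ± SD of three determinants, one of three independent experiments; one-way ANOVA, Bonferroni.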

Test [5] concerns the target T3, Peroxisome proliferator-activated receptor delta (Mus musculus) (UniProt P35396).
T3 sequence (whole entry): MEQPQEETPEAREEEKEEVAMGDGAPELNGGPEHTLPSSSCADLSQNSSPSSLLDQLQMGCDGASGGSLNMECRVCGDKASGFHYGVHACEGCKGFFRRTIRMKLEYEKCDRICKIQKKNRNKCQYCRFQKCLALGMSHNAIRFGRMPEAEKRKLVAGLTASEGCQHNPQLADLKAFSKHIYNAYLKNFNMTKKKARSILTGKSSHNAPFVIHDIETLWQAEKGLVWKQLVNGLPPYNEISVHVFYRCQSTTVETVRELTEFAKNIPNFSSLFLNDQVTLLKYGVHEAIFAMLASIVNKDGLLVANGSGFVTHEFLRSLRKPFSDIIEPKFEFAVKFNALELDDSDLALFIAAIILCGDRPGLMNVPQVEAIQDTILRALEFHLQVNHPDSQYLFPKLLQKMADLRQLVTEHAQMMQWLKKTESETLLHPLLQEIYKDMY
Description: Activation of PPARdelta in mouse C2C12 cells assessed as induction of CPT1A mRNA expression at 10 uM after 24 hrs by quantitative RT-PCR analysis. It is filed as cell-based. A digest of the protocol: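 Differentiated C2C12 myotubes (2% horse serum, 5 days) exposed 24 h with or without PPARδ agonist GW501516 (1 μM). mRNA quantified by SYBR green real-time RT-PCR, normalized to β-actin by delta-delta Ct, and expressed as fold induction vs vehicle; means ± SD of four determinants from one of two independent experiments; one-way ANOVA with Bonferroni.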

Test [6] can be described thus: Activation of LXR in mouse C2C12 cells assessed as induction of SREBP1 mRNA expression at 10 uM after 24 hrs by quantitative RT-PCR analysis. It is filed as cell-based.

Activity calls are given as the source filed them. The rule behind the calls is not given here.

In the case of `CC(C)=CCc1cc([C@@H]2CC(=O)c3ccc(O)c(CC=C(C)C)c3O2)cc2c1OC(C(C)(C)O)C2` (some centres not stated), the outcome (in test [1]; in test [2]; with RAW264.7; in test [5]; in test [6]) was Active. Also, the outcome in test [3] and in test [4] was inactive.
